The results in this text go back to ChEMBL document CHEMBL4706672 (J Med Chem, 2021).

In assay [1] the target is Protein cereblon/Apoptosis-stimulating of p53 protein 2 (Homo sapiens) (UniProt Q96SW2+Q13625). In words: Protac activity at CRBN/TP53BP2 in human BxPC-3 cells assessed as TP53BP2 degradation incubated for 16 hrs by proteomic analysis. Format: cell-based. A digest of the protocol:
(§1)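 BxPC-3 cells exposed 16 h in triplicate (control, PROTAC) or duplicate (other arms); lysed in RIPA at 4 °C, 75 μg protein per sample. Reduced with DTT (1 h, 55 °C), alkylated with 2-chloroacetamide, acetone-precipitated, trypsin-digested overnight at 37 °C, TMT 10plex labelled, relative quantitation by LC-tandem MS.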

A short description of assay [2]: Upregulation of SYNC protein levels in human BxPC-3 cells incubated for 16 hrs by proteomic analysis. Type of assay: functional. In a few lines:
as §1

In assay [3] the target is T1, Protein cereblon/E3 ubiquitin-protein ligase ZFP91 (Homo sapiens, UniProt Q96SW2+Q96JP5). The assay is described as follows: Protac activity at CRBN/ZFP91 in human BxPC-3 cells assessed as ZFP91 degradation incubated for 16 hrs by proteomic analysis. Type of assay: cell-based. A digest of the protocol: as §1
Target sequence in this assay (Q96JP5 2-570 partner limits assumed): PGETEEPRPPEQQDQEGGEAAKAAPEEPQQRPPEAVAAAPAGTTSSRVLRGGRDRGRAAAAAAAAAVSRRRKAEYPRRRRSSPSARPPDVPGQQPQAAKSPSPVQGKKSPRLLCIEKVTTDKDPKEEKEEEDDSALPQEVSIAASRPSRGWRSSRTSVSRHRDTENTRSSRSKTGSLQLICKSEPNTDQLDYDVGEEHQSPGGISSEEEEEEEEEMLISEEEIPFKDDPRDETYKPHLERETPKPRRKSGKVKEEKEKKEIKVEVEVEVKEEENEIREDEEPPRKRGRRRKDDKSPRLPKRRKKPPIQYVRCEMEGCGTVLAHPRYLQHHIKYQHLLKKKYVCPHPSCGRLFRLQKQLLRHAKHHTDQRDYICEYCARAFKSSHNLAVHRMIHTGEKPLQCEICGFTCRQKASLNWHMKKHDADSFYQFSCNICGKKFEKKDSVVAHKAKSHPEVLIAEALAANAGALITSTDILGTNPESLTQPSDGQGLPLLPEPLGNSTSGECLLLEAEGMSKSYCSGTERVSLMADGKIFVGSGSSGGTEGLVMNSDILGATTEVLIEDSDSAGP
Target sequence in this assay (Q96SW2 whole entry): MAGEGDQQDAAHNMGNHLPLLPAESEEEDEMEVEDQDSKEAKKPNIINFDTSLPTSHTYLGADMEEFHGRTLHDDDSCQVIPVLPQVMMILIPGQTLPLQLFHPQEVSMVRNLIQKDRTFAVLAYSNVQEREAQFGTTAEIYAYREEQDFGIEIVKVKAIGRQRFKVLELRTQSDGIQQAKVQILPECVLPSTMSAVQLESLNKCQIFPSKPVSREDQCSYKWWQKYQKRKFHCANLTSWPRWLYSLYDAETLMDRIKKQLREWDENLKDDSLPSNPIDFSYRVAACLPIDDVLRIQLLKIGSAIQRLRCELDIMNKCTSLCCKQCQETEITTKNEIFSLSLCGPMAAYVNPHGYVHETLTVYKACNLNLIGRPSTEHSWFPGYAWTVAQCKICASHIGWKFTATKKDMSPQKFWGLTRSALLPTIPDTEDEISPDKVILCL
The target of assay [4] is T1, Protein cereblon/E3 ubiquitin-protein ligase ZFP91. The assay is described as follows: Protac activity at CRBN/ZFP91 in human BxPC-3 cells assessed as induction of ZF91 degradation incubated for 16 hrs by western blot analysis. Format: cell-based. In a few lines: (§2)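 BxPC-3 cells treated for 4, 16 or 24 h across a concentration series. ZFP91 immunoblotted against GAPDH; bands quantified by densitometry, DC50 calculated from dose-response curves of the densitometry.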

Assay [5] is described as follows: Selectivity index, ratio of IC50 for antiproliferative activity against human HEK293 cell by MTT assay to IC50 for inhibition of IL-6 induced STAT3 transcription in human HEK293 cells. A digest of the protocol:
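HEK-293 cells carrying an SIE-luc2P STAT3 reporter, seeded 10,000/well, stimulated with IL6 at 100 ng/ml for 24 h, then given compound for 24 h; luciferase reagent added and luminescence read after 5 min. A parallel 24 h MTT assay was run in the same cells. Mean ± SD of three independent experiments.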
Background: Tetrazolium assays rely on reduction of a dye to a coloured formazan, in cell work by metabolically active cells.

Assay [6] addresses Protein cereblon/Laminin subunit beta-1 (Homo sapiens) (UniProt P07942+Q96SW2). In words: Protac activity at CRBN/LAMB1 in human BxPC-3 cells assessed as LAMB1 degradation incubated for 16 hrs by proteomic analysis. Format: cell-based. A digest of the protocol:
(§3)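 TMT 10plex proteomics. […] Samples (75 μg) were reduced with DTT, alkylated with 2-chloroacetamide, acetone-precipitated, trypsin-digested overnight at 37 °C and TMT-labeled for LC-MS/MS relative quantitation.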

The nature of assay [7]: Upregulation of HMGCR protein levels in human BxPC-3 cells incubated for 16 hrs by proteomic analysis. Format: functional. In a few lines:
as §1

The target in assay [8] is Protein cereblon/Small EDRK-rich factor 2 (Homo sapiens) (UniProt Q96SW2+P84101). The assay is described as follows: Protac activity at CRBN/SERF2 in human BxPC-3 cells assessed as SERF2 degradation incubated for 16 hrs by proteomic analysis. Type of assay: cell-based. In a few lines: as §3
Assay [9] addresses T1, Protein cereblon/E3 ubiquitin-protein ligase ZFP91. The assay is described as follows: Protac activity at CRBN/ZFP91 in human BxPC-3 cells assessed as induction of ZF91 degradation incubated for 4 hrs by western blot analysis. Type of assay: cell-based. A digest of the protocol:
as §2
Target sequence in this assay (Q96JP5 2-570 partner limits assumed): as the sequence (Q96JP5 2-570 partner limits assumed) above
Target sequence in this assay (Q96SW2 whole entry): as the sequence (Q96SW2 whole entry) above

For assay [10], the target named is Protein cereblon/Pleckstrin homology-like domain family B member 1 (Homo sapiens) (UniProt Q96SW2+Q86UU1). The assay is described as follows: Protac activity at CRBN/PHLDB1 in human BxPC-3 cells assessed as PHLDB1 degradation incubated for 16 hrs by proteomic analysis. Type of assay: cell-based. In a few lines: as §3
Assay [11] concerns the target Protein cereblon/Desmoplakin (Homo sapiens) (UniProt Q96SW2+P15924). In words: Protac activity at CRBN/DSP in human BxPC-3 cells assessed as DSP degradation incubated for 16 hrs by proteomic analysis. Format: cell-based. In a few lines: as §3
The subject of assay [12] is MIA PaCa-2. In words: Effect on NQO1 expression in human MIA PaCa-2 cells at […] to 1 uM incubated for 16 hrs by western blot analysis. Type of assay: functional, cell-based. The conditions noted are these: dose 0.5-1 µM. In a few lines: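 Cells were seeded in 6-well plates (BxPC-3 500 × 10^3, MIA PaCa-2 200 × 10^3 cells/well) and exposed to compound for 16 h. Lysis was at 4 °C by sonication in Tris/NaCl/Triton/SDS buffer, pH 7.4, with protease and phosphatase inhibitors. Lysates were run on SDS-PAGE, transferred to PVDF and probed for STAT3, pSTAT3 and NQO1 with GAPDH as loading control. Immunoblots were imaged on an Odyssey system.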

In assay [13] the target is Protein cereblon/Cystatin-C (Homo sapiens) (UniProt P01034+Q96SW2). The assay is described as follows: Protac activity at CRBN/CST3 in human BxPC-3 cells assessed as CST3 degradation incubated for 16 hrs by proteomic analysis. Type of assay: cell-based. A digest of the protocol: as §3

Calls of active or inactive are those of the source. The rule behind the calls is not given here.

Protein cereblon/Laminin subunit beta-1 (Homo sapiens), sequence (P07942 whole entry, looked up): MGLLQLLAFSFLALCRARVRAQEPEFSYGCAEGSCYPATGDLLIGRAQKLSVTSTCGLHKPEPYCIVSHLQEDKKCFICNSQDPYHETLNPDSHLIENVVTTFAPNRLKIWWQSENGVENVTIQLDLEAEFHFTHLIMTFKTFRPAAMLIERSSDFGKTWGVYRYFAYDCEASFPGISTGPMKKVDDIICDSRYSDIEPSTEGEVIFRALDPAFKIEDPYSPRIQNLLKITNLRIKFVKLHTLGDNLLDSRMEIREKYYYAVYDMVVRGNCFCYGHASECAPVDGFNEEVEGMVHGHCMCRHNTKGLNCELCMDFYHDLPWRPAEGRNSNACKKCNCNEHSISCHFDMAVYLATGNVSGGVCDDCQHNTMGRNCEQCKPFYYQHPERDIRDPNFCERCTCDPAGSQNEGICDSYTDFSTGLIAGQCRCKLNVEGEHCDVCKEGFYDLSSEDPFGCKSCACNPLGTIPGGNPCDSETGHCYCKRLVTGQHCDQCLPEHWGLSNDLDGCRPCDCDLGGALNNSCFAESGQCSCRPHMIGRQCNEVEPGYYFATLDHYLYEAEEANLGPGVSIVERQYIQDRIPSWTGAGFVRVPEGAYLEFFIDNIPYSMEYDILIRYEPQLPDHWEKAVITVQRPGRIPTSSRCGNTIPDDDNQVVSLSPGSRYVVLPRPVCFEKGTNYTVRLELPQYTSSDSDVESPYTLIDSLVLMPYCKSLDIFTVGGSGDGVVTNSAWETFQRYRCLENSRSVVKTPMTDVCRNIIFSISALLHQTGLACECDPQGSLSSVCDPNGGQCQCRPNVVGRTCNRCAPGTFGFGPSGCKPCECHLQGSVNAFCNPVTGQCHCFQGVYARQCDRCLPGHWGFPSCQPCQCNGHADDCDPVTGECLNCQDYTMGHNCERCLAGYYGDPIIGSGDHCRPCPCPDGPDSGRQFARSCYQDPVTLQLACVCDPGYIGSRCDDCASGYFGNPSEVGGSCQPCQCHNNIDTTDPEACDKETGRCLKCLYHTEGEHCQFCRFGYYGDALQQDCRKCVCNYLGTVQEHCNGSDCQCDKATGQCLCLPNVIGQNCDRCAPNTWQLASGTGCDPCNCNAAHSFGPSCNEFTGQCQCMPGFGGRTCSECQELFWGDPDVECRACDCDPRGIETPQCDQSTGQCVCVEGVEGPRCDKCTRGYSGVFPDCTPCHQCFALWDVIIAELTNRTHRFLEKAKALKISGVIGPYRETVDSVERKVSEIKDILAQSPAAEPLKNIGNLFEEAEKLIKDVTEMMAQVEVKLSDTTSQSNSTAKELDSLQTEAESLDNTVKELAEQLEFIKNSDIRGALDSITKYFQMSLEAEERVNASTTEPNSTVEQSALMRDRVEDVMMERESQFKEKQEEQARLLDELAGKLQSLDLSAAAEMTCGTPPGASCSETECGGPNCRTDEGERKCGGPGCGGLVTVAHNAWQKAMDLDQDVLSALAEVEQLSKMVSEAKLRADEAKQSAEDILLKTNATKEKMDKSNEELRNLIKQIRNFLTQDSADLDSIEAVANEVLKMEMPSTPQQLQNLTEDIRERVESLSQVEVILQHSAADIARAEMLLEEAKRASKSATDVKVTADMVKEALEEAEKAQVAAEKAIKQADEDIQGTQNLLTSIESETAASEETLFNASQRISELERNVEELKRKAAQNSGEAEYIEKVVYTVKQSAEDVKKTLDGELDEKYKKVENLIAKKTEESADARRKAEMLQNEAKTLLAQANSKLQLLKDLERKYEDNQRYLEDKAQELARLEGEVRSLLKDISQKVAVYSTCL
Protein cereblon/Laminin subunit beta-1 (Homo sapiens), sequence (Q96SW2 whole entry, looked up): as the sequence (Q96SW2 whole entry) above
Protein cereblon/Pleckstrin homology-like domain family B member 1 (Homo sapiens), sequence (Q86UU1 whole entry, looked up, the tested form may be a part): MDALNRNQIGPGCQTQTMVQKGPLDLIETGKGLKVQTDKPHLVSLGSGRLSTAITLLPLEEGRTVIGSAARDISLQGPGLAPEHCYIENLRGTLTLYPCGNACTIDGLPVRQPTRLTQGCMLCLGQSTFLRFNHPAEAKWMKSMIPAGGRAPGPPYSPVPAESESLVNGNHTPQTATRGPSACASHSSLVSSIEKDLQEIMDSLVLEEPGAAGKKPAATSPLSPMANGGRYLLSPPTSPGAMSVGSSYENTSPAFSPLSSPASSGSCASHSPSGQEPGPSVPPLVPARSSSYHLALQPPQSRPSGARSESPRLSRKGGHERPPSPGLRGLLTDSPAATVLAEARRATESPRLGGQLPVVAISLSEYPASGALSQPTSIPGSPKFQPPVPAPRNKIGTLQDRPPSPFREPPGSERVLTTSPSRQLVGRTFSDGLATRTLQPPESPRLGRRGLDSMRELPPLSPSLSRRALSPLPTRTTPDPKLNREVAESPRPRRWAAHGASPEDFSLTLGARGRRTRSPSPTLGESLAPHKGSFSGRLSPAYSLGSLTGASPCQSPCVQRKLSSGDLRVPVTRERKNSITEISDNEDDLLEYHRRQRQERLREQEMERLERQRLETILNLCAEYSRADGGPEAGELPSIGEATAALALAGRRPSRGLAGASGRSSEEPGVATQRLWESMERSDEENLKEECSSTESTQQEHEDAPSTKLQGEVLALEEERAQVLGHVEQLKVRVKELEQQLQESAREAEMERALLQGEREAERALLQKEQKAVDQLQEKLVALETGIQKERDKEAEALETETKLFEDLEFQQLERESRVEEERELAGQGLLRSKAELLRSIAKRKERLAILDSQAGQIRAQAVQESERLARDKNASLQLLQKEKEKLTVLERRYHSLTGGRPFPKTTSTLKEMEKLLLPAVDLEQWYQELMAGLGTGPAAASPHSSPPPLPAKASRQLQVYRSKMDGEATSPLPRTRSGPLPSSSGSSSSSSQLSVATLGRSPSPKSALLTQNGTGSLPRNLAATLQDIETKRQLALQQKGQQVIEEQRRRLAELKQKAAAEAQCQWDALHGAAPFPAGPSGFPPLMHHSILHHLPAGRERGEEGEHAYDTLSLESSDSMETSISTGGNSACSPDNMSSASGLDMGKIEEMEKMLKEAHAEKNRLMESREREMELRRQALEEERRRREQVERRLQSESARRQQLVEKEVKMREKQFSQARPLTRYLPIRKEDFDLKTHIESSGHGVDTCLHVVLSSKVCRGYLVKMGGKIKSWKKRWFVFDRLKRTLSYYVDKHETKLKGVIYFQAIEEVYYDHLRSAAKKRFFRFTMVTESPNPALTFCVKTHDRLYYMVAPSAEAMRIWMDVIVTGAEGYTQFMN
Protein cereblon/Pleckstrin homology-like domain family B member 1 (Homo sapiens), sequence (Q96SW2 whole entry, looked up, the tested form may be a part): as the sequence (Q96SW2 whole entry) above
Protein cereblon/Cystatin-C (Homo sapiens), sequence (P01034 whole entry, looked up): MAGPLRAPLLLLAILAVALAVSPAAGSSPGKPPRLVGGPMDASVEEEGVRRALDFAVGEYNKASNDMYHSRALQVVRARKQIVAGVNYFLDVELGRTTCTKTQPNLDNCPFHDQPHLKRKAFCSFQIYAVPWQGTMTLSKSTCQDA
Protein cereblon/Cystatin-C (Homo sapiens), sequence (Q96SW2 whole entry, looked up): as the sequence (Q96SW2 whole entry) above
Protein cereblon/Small EDRK-rich factor 2 (Homo sapiens), sequence (P84101 whole entry, looked up): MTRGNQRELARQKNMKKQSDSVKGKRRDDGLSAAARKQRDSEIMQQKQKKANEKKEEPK
Protein cereblon/Small EDRK-rich factor 2 (Homo sapiens), sequence (Q96SW2 whole entry, looked up): as the sequence (Q96SW2 whole entry) above

For the compound `O=C1CCC(N2C(=O)c3cccc(NCCCCCC4CCN(CCNC(=O)c5cc6c(o5)C(=O)c5ccccc5C6=O)CC4)c3C2=O)C(=O)N1` (stereo not drawn), the log2FC was -1.02 in assay [1]; 1.04 in [2]; -0.62 in [3]; -0.67 in assay [6]; 0.83 in [7]; -0.61 in [8]. The log2FC in [10] was -0.64; in assay [11], -0.7; in [13] it was -0.81. For the same compound, the DC50 (usually the concentration giving 50% degradation) in [4] came out at 80 nM. Also, the “Ratio IC50” value in assay [5] is 7. The result in assay [9] and in [12] was inactive.
